ChEMBL document CHEMBL1275328, “Targeting the polyamine transport system with benzazepine- and azepine-polyamine conjugates” (J Med Chem, 2010)
Where a name gives a salt, the structure may show the parent alone. The source made the active and inactive calls. No cut-off for these calls is given here.

Key:
[1] = test system: L1210; experiment: Ratio of spermidine Km to compound Ki for polyamine transport system in mouse L1210 cells; format: cell-based
Summary of the method: (§1)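 2 × 10^6 L1210 cells in 0.6 mL HBSS/20 mM HEPES, 10 min uptake at 37 °C of 1 μM [14C]spermidine with increasing competitor concentrations. IC50 obtained by iterative sigmoidal curve fitting, Ki by Cheng-Prusoff. Spermidine Km from Lineweaver-Burke analysis of uptake at rising labelled substrate. Mean ± SD, three determinations.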

[2] = Inhibition of [14C]spermidine uptake at polyamine transport system in mouse L1210 cells after 10 mins; format: cell-based; summary of the method: as §1
[3] = test system: L1210; experiment: Drug uptake in mouse L1210 cells expressing polyamine transport system after 24 hrs by HPLC; format: ADME, cell-based; settings: l1210, 24 h
Summary of the method: (§2)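 Compound given at 0.1 to 100 μM for 24 h exposure; medium RPMI 1640/10% FCS with 2 mM aminoguanidine. CHO cells seeded at 2 × 10^5 cells/mL and dosed 24 h after seeding. L1210 cells seeded at 4 × 10^4 cells/mL and dosed at seeding. Cells washed thrice in cold 0.14 M NaCl, sonicated in 0.2 N HClO4. Extracts analysed by ion-pair C18 HPLC with post-column OPA/N-acetylcysteine fluorescence (ex 345, em 455 nm). Protein measured on pellet.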

[4] = test system: CHO; experiment: Drug uptake in CHO cells expressing polyamine transport system after 24 hrs by HPLC; format: ADME, cell-based, Cricetulus griseus; settings: chinese hamster; summary of the method: as §2
[5] = test system: L1210; experiment: Drug uptake in mouse L1210 cells expressing polyamine transport system in presence of ornithine decarboxylase inhibitor DFMO after 48 hrs by HPLC; settings: l1210, 48 h
[6] = test system: L1210; experiment: Cytostatic toxicity against mouse L1210 cells expressing polyamine transport system after 48 hrs by MTT assay; format: ADME, cell-based; settings: l1210, 48 h
Summary of the method: (§3)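 L1210 cells seeded at 5 × 10^4 cells/mL in RPMI 1640 with 10% FCS and 2 mM aminoguanidine, 37 °C, 5% CO2. Compound added at seeding, 48 h exposure. Growth read as MTT formazan absorbance at 540 nm. Growth taken relative to untreated control cells. Means of three or more experiments.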

[7] = test system: L1210; experiment: Cytostatic toxicity against mouse L1210 cells expressing polyamine transport system assessed as effect on cell growth upto 20 uM after 48 hrs by MTT assay; format: ADME, cell-based; settings: l1210, 48 h; summary of the method: as §3
[8] = test system: L1210; experiment: Inhibition of reversion of DFMO-induced cytostatic effect against mouse L1210 cells expressing polyamine transport system at 20 uM pretreated with 100 uM putrescine for 24 hrs after DFMO addition measured after 48 hrs by MTT assay; format: functional, cell-based
Summary of the method: (§4)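 L1210 cells seeded in 5 mM DFMO. After 24 h, free putrescine, spermidine or spermine added with or without 20 μM test compound. Growth measured by MTT assay 48 h later.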

[9] = test system: L1210; experiment: Inhibition of reversion of DFMO-induced cytostatic effect against mouse L1210 cells expressing polyamine transport system at 20 uM pretreated with 1 uM spermine for 24 hrs after DFMO addition measured after 48 hrs by MTT assay; format: functional, cell-based; summary of the method: as §4
[10] = test system: L1210; experiment: Inhibition of reversion of DFMO-induced cytostatic effect against mouse L1210 cells expressing polyamine transport system at 20 uM pretreated with 20 uM spermidine for 24 hrs after DFMO addition measured after 48 hrs by MTT assay; format: functional, cell-based; summary of the method: as §4
[11] = Cytostatic toxicity against mouse L1210 cells expressing polyamine transport system assessed as cell viability at 100 uM after 48 hrs by trypan blue assay; format: ADME, cell-based
Summary of the method: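 L1210 cells exposed 48 h to 100 μM compound, viability scored by Trypan blue exclusion.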

[12] = test system: L1210; experiment: Ratio of drug uptake in mouse L1210 cells at 10 uM in presence of 5 mM ornithine decarboxylase inhibitor DFMO to drug uptake in mouse L1210 cells at 10 uM after 48 hrs by HPLC; format: ADME, cell-based; settings: l1210, 48 h
Summary of the method: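 L1210 cells seeded at 4 × 10^4 cells/mL and given 10 μM conjugate at seeding, ±5 mM DFMO, medium containing 2 mM aminoguanidine. Harvest at 48 h, washed in cold 0.14 M NaCl, perchloric extract. Intracellular conjugate measured by ion-pair HPLC with OPA fluorescence. Ratio is DFMO/control accumulation. Mean ± SD of three determinations; Student's t test.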

[13] = Cytostatic toxicity against mouse L1210 cells expressing polyamine transport system assessed as reduction in cell growth at 10 uM after 48 hrs by MTT assay; format: ADME, cell-based; summary of the method: as §3

Row | SMILES | Ratio [1] | Ki [2] [µM] | Drug uptake [3] | Drug uptake [4] | other results
1 | NCCCCCCCCNC1=NCCCCC1 | 0.013 | 183 | – | – | –
2 | NCCCCCNCCCN | 0.29 | 8.03 | – | – | –
3 | Cl.Cl.NCCCCNC1=NCCCCC1 | 0.003 | 763 | Dose-dependent effect | Dose-dependent effect | Drug uptake [5]: Active
4 | NCCCNCCCNCCCNC1=Nc2ccccc2CCC1 | 2.69 | 0.88 | – | – | –
5 | NCCCCCCCCNC1=Nc2ccccc2CCC1 | 0.019 | 126 | – | – | –
6 | Cl.Cl.NCCCCNC1=Nc2ccccc2CCC1 | 0.067 | 35.1 | Dose-dependent effect | Dose-dependent effect | –
7 | Cl.NCCCNCCCCNCCCNC1=Nc2ccccc2CCC1 | 15.8 | 0.15 | Dose-dependent effect | Dose-dependent effect | Drug uptake [5]: Active
8 | COc1ccc2c(c1)CCCC(NCCCNCCCCNCCCN)=N2.Cl | 10.3 | 0.23 | – | – | Activity [6]: Toxic
9 | NCCCNC[C@@H](O)[C@@H](O)CNCCCN | 0.45 | 5.27 | – | – | –
10 | Cl.NCCCNCCCCNCCCNC1=NCCCCC1 | 6.77 | 0.35 | Dose-dependent effect | Dose-dependent effect | Drug uptake [5]: Active
11 | Cl.NCCCNCCCCNCCCNC1=Nc2ccc(N)cc2CCC1 | 12.5 | 0.19 | – | – | Activity [6]: Toxic
12 | NCCCCNCCCCNCCCCNC1=Nc2ccccc2CCC1 | 11.9 | 0.2 | – | – | –
13 | NCCCNC[C@@H](O)[C@@H](O)CNCCCNC1=Nc2ccccc2CCC1 | 1.05 | 2.25 | – | – | –
14 | NCCCCN [PUTRESCINE DIHYDROCHLORIDE] | 0.011 | 208 | – | – | –
15 | Cl.NCCCNCCCCNCCCNC1=Nc2ccc(Br)cc2CCC1 | 16.9 | 0.14 | – | – | Activity [6]: Toxic
16 | Cl.NCCCCNCCCNC1=Nc2ccccc2CCC1 | 0.54 | 4.4 | Dose-dependent effect | Dose-dependent effect | –
17 | Cl.NCCCNCCCCNC1=NCCCCC1 | 0.053 | 44.7 | Dose-dependent effect | Dose-dependent effect | Drug uptake [5]: Active
18 | Cl.NCCCNCCCCNCCCNC1=Nc2ccc([N+](=O)[O-])cc2CCC1 | 19.8 | 0.12 | – | – | Activity [7]: Non-toxic; inhibition [8]: Active; inhibition [9]: Active; inhibition [10]: Active
19 | NCCCNCCCCNCCCN | 1.77 | 1.34 | – | – | –
20 | NCCCNCCCN [NORSPERMIDINE TRIHYDROCHLORIDE] | 0.46 | 5.12 | – | – | –
21 | NCCCCNCCCCN [HOMOSPERMIDINE] | 1.03 | 2.3 | – | – | –
22 | Cl.NCCCCNCCCNC1=NCCCCC1 | 0.16 | 14.6 | Dose-dependent effect | Dose-dependent effect | viability at 48 h, 100 µM [11]: > 95%; Ratio [12]: 4; Drug uptake [5]: Active; inhibition at 48 h, 10 µM [13]: 30%
23 | Cl.NCCCCCNCCCNC1=NCCCCC1 | 0.051 | 45.9 | Dose-dependent effect | Dose-dependent effect | Drug uptake [5]: Active
24 | Cl.NCCCCNCCCCNC1=NCCCCC1 | 0.43 | 5.47 | Dose-dependent effect | Dose-dependent effect | viability at 48 h, 100 µM [11]: > 95%; Drug uptake [5]: Active; inhibition at 48 h, 10 µM [13]: 65%
25 | NCCCCCCCCN | 0.098 | 24.1 | – | – | –
26 | NCCCCNCCCCNCCCCN [HOMOSPERMINE] | 3.25 | 0.73 | – | – | –
27 | Cl.NCCCNCCCNC1=NCCCCC1 | 0.015 | 161 | Dose-dependent effect | Dose-dependent effect | Drug uptake [5]: Active
28 | NCCCNCCCNCCCN [NORSPERMINE] | 1.57 | 1.51 | – | – | –
